Data published in ChEMBL document CHEMBL2046318, “Synthesis and biological evaluation of novel flavonols as potential anti-prostate cancer agents” (Eur J Med Chem, 2012).

Tests used:
CWR22R [1] = test: Inhibition of prostate specific antigen expression in human 22Rv1 cells assessed as PSA protein level at 20 uM after 72 hrs by densitometry relative to untreated control; assay type: functional; set-up: scale not given: the % may be the effect or the level left
Outline: (§1)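 22rv1 cells were seeded at 2 × 10^5 per well, left to adhere overnight, then treated for 72 h at 10 or 20 µM. Cells were lysed in NP-40/deoxycholate/SDS buffer with protease and phosphatase inhibitors. 15 µg protein was run on SDS-PAGE and blotted, then probed with AR, PSA and actin antisera and an HRP secondary. Bands were quantified by densitometry as % of vehicle control, mean of 3–5 replicates with SD.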

CWR22R [2] = test: Inhibition of androgen receptor expression in human 22Rv1 cells assessed as AR protein level at 10 uM after 72 hrs by densitometry relative to untreated control; assay type: functional; set-up: scale not given: the % may be the effect or the level left; outline: as §1
CWR22R [3] = test: Inhibition of androgen receptor expression in human 22Rv1 cells assessed as AR protein level at 20 uM after 72 hrs by densitometry relative to untreated control; assay type: functional; set-up: scale not given: the % may be the effect or the level left; outline: as §1
CWR22R [4] = test: Antiproliferative activity against human 22Rv1 cells incubated up to 144 hrs by Coulter particle count and size analyzer; assay type: functional, cell-based; details: 22Rv1, 144 h
Outline: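 22rv1 cells in RPMI 1640 with 10% FBS were seeded at 5 × 10^3 per well, left to adhere overnight, then exposed to agents in DMSO (final DMSO <0.1%) for up to 144 h. Cells were trypsinised and counted on a Coulter counter. Cell number as % of DMSO control was plotted against log concentration at 144 h, and the IC50 was taken from the straight-line fit. Mean of 3–6 experiments.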

CWR22R [5] = test: Inhibition of prostate specific antigen expression in human 22Rv1 cells assessed as PSA protein level at 10 uM after 72 hrs by densitometry relative to untreated control; assay type: functional; set-up: scale not given: the % may be the effect or the level left; outline: as §1
CWR22R [6] = test: Growth inhibition of human 22Rv1 cells at 0.01 uM incubated up to 144 hrs by Coulter particle count and size analyzer; assay type: functional; details: 22Rv1, 144 h, read-out: GI
CWR22R [7] = test: Growth inhibition of human 22Rv1 cells at 0.1 uM incubated up to 144 hrs by Coulter particle count and size analyzer; assay type: functional; details: 22Rv1, 144 h, read-out: GI
CWR22R [8] = test: Growth inhibition of human 22Rv1 cells at 50 uM incubated up to 144 hrs by Coulter particle count and size analyzer; assay type: functional; details: 22Rv1, 144 h, read-out: GI

| Structure (SMILES) | Activity (CWR22R [1]) | Activity (CWR22R [2]) | Activity (CWR22R [3]) | IC50 (CWR22R [4]) | Activity (CWR22R [5]) | inhibition of growth at 0.01 µM (CWR22R [6]) | inhibition of growth at 0.1 µM (CWR22R [7]) | inhibition of growth at 50 µM (CWR22R [8]) |
| --- | --- | --- | --- | --- | --- | --- | --- | --- |
| O=c1c(O)c(-c2ccc(O)cc2)oc2cc(F)ccc12 | 3% | 129% | 64% | 8.4 µM | 32% |  |  |  |
| COc1cc(-c2oc3ccccc3c(=O)c2OC)cc(OC)c1OC | 149% | 94% | 80% | 2.6 µM | 167% |  |  |  |
| COc1cc(-c2oc3cc(F)cc(F)c3c(=O)c2O)cc(OC)c1OC | 68% | 100% | 103% | 5.9 µM | 95% |  |  |  |
| COc1cc(-c2oc3ccccc3c(=O)c2O)cc(OC)c1OC | 23% | 96% | 62% | 3.1 µM | 21% |  |  |  |
| O=c1c(O)c(-c2ccc(O)c(O)c2)oc2cc(O)cc(O)c12 [QUERCETIN] | 31% | 114% | 120% | 15.5 µM | 40% |  |  |  |
| COc1ccc(-c2oc3cc(F)cc(F)c3c(=O)c2O)cc1OC | 88% | 110% | 94% | 7.4 µM | 78% |  |  |  |
| COc1cccc(-c2oc3ccccc3c(=O)c2O)c1 | 13% | 64% | 23% | 5.3 µM | 27% |  |  |  |
| COc1cc(-c2oc3ccc(F)cc3c(=O)c2O)cc(OC)c1OC | 5% | 91% | 75% | 3.3 µM | 14% |  |  |  |
| COc1cc(-c2oc3cc(F)ccc3c(=O)c2O)cc(OC)c1OC | 22% | 112% | 75% | 4 µM | 37% |  |  |  |
| O=c1c(O)c(-c2ccc(O)c(O)c2)oc2cc(O)ccc12 [FISETIN] | 44% | 109% | 101% | 25.9 µM | 51% |  |  |  |
| O=c1c(O)c(-c2ccc(O)c(O)c2)oc2cc(F)cc(F)c12 | 22% | 116% | 86% | 16.3 µM | 61% |  |  |  |
| COc1cc(OC)cc(-c2oc3ccccc3c(=O)c2O)c1 | 109% | 74% | 72% | 12.4 µM | 133% |  |  |  |
| O=c1c(O)c(-c2cc(O)c(O)c(O)c2)oc2cc(O)cc(O)c12 [MYRICETIN] | 121% | 119% | 114% | 13.1 µM | 110% |  |  |  |
| COc1ccc(-c2oc3ccccc3c(=O)c2O)cc1 | 115% | 71% | 61% | 30.5 µM | 127% |  |  |  |
| O=c1c(O)c(-c2ccc(O)cc2)oc2cc(O)cc(O)c12 [KAEMPFEROL] | 37% | 128% | 131% | > 40 µM | 33% |  |  |  |
| COc1ccc(-c2oc3cc(F)ccc3c(=O)c2O)cc1 | 62% | 112% | 104% | 7.1 µM | 70% |  |  |  |
| O=c1c(O)c(-c2ccc(O)cc2)oc2cc(O)ccc12 [RESOKAEMPFEROL] | 39% | 141% | 125% | 30.2 µM | 47% |  |  |  |
| O=c1c(O)c(-c2ccccc2)oc2ccccc12 [FLAVONOL] | 80% | 100% | 92% | 14.9 µM | 124% |  |  |  |
| COc1cc(-c2oc3ccccc3c(=O)c2F)cc(OC)c1OC | 63% | 110% | 125% | > 40 µM | 63% | 18% | 46% | 48% |
| O=c1c(O)c(-c2cc(O)c(O)c(O)c2)oc2cc(F)cc(F)c12 | 132% | 118% | 90% | 6.3 µM | 134% |  |  |  |
| COc1ccc(-c2oc3cc(F)cc(F)c3c(=O)c2O)cc1 | 66% | 115% | 111% | 15.8 µM | 85% |  |  |  |
| O=c1c(O)c(-c2ccc(O)cc2)oc2cc(F)cc(F)c12 | 33% | 136% | 96% | 28.7 µM | 77% |  |  |  |
| O=c1c(O)c(-c2cc(O)c(O)c(O)c2)oc2ccccc12 | 109% | 94% | 89% | 7.7 µM | 110% |  |  |  |
| COc1ccc(-c2oc3cc(F)ccc3c(=O)c2O)cc1OC | 70% | 129% | 120% | > 40 µM | 78% |  |  |  |
| O=c1c(O)c(-c2cc(O)c(O)c(O)c2)oc2cc(F)ccc12 | 106% | 100% | 94% | 11.6 µM | 111% |  |  |  |
| O=c1c(O)c(-c2cc(O)c(O)c(O)c2)oc2cc(O)ccc12 [ROBINETIN] | 111% | 84% | 102% | 7.1 µM | 69% |  |  |  |
| COc1ccc(-c2oc3ccccc3c(=O)c2O)cc1OC [3-HYDROXY-3',4'-DIMETHOXYFLAVONE] | 56% | 63% | 81% | 12.3 µM | 61% |  |  |  |
| O=c1c(O)c(-c2ccc(O)c(O)c2)oc2cc(F)ccc12 | 18% | 108% | 59% | 9.2 µM | 21% |  |  |  |
